Experimental data reported in publication PMC9716260 (Cancer Discovery, 2022).

Legend:
[1] = tested on: BRG1/BRM; assay: Immunoblot for BRG1/BRM and cleaved PARP in degrader-treated neurospheres; type: cell-based, human
Method in brief: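 BT869, HSJD-DIPG007 and SU-DIPGXIIIP* neurospheres were collected 24, 48 and 72 h after rising degrader concentrations; SU-DIPGXIIIP* was also collected at 6 h. SU-DIPGXIIIP* gave nuclear extracts; the other two gave whole-cell lysates in NP-40/deoxycholate/SDS buffer with protease and phosphatase inhibitors. Blots were blocked in 5% milk/TBST, then BRG1, BRM, PARP, cleaved PARP, GAPDH and H3 antibodies at 1:1,000 overnight at 4°C, then HRP secondary 1 h at RT, then ECL.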

[2] = tested on: BRG1 binding sites in BT869 (H3.3K27M-glioma) neurospheres; assay: ATAC-seq chromatin accessibility in drug-treated BT869 neurospheres; type: cell-based, human; details: BT869, 1 μmol/L, 24 and 48 hours
Method in brief: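 BT869 neurospheres were exposed to DMSO or 1 μmol/L BRG1/BRM inhibitor or degrader and collected 24 or 48 h later without FACS enrichment of viable cells. Bulk ATAC-seq was run as two biological replicates, each with two technical replicates. Genes linked to differentially accessible peaks were overlapped with single-cell H3K27M glioma metaprograms.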

[3] = tested on: BT869 (H3.3K27M-glioma) subcutaneous tumors; assay: Subcutaneous xenograft, BT869; type: in vivo, NSG mice
Method in brief: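 Female NSG mice aged about 6–8 weeks were implanted with BT869 cells, 3 × 10^6 in PBS/Matrigel, into the right flank. Groups of 10 received the degrader at 50 mg/kg i.p. daily or vehicle for up to 60 days. BRG1 immunostaining was scored as nuclear DAB OD mean.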

[4] = Plasma level after a single subcutaneous injection; type: in vivo; details: single subcutaneous injection of 50 mg/kg
[5] = Kinetic solubility analysis; type: physicochemical; details: PBS, pH 7.4, aqueous buffer, kinetic from dmso stock
Method in brief: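 Test compound as a 10 mmol/L DMSO stock was diluted into 50 mmol/L PBS, pH 7.4, to a final 200 μmol/L. This was done in the lower chamber of filter vials by a contract laboratory.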

[6] = tested on: SW-13 BRG1/BRM-deficient adrenocortical carcinoma cell line; assay: Cell viability in BRG1/BRM-deficient control cell line; type: cell-based; details: Homo sapiens, SW13
Method in brief: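 SW-13 cells were dosed with test compound at 24 and 96 h after plating, across 10 nmol/L to 10 μmol/L. Viability was read by CellTiter-Glo 7 days after drug exposure. Concentrations were log10-transformed and responses normalized to DMSO controls. Log IC50 was interpolated from a variable-slope least-squares fit.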

[7] = molecular target: BRG1 (Homo sapiens, UniProt P51532); assay: SILAC quantitative proteomics in BT869 neurospheres; type: cell-based; details: BT869, 1 μmol/L, 2 days of treatment
Chain of BRG1 (P51532 whole entry): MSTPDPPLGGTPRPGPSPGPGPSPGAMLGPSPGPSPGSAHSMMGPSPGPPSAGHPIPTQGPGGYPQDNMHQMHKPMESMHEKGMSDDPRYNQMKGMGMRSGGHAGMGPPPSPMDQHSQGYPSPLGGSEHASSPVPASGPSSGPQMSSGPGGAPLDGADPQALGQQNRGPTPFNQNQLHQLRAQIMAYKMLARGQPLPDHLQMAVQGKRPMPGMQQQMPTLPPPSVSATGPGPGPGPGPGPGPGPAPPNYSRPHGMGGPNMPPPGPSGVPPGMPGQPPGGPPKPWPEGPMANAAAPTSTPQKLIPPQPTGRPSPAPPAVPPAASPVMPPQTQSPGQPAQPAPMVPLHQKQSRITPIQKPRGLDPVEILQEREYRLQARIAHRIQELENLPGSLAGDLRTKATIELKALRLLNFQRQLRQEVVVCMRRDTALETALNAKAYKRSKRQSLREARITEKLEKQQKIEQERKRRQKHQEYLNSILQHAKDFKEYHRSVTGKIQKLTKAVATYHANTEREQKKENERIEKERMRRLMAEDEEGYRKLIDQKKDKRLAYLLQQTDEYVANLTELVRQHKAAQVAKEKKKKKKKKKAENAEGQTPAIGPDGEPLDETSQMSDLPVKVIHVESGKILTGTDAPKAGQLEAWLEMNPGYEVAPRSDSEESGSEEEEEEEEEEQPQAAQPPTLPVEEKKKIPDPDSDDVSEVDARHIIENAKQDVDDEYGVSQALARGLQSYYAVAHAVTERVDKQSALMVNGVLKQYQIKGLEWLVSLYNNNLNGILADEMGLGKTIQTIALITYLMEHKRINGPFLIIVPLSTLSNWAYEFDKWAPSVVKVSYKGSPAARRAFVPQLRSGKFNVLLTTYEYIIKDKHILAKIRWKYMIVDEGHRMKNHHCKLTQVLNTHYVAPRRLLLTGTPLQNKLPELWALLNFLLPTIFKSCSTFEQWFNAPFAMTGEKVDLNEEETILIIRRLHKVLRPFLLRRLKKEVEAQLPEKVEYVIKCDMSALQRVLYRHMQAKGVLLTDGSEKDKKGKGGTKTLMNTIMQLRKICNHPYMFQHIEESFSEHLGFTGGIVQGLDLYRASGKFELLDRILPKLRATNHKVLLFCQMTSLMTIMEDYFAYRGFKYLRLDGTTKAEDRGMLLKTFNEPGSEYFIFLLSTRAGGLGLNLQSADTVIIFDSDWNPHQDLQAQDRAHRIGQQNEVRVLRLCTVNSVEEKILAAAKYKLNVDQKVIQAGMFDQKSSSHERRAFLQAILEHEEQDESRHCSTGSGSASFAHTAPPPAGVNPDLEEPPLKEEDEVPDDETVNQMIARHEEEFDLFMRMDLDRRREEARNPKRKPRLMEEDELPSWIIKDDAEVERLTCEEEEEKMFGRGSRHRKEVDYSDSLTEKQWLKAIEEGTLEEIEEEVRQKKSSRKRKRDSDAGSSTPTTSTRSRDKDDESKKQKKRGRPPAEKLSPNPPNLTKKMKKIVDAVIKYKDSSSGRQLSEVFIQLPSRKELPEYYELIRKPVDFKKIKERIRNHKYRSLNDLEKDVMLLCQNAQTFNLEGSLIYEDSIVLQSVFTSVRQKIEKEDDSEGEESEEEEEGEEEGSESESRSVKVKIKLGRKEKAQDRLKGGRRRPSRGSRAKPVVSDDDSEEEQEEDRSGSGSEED
Method in brief: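 BT869 cells were SILAC-labelled for 5 passages in custom TSM medium with heavy (13C615N2 lysine, 13C615N4 arginine) or light amino acids; incorporation was >95%. Cells (1.5 × 106) were seeded 1 day ahead, then given DMSO (light) or 1 μmol/L degrader (heavy) for 48 h. Lysis was in RIPA with protease inhibitors, benzonase and 1 mmol/L DTT. BCA-matched lysates were mixed 1:1. Significance came from a heteroscedastic two-tailed t test.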

[8] = Pharmacokinetic study, drug in plasma and brain after intraperitoneal dose; type: in vivo, CD1 mice; details: after intraperitoneal administration, mass spectrometry
Method in brief: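 Female CD1 mice, three per time point, received a single i.p. dose of test compound in 10% hydroxypropyl β-cyclodextrin in sterile water. Plasma and brain were collected at 30 min, 2 h and 4 h and quantified by LC/MS-MS. Parameters came from a noncompartmental model.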

SMILES	Time to degradation of BRG1/BRM ([1]; SU-DIPGXIIIP* cells) [h]	Lowest concentration degrading BRG1/BRM ([1]; SU-DIPGXIIIP* cells, 6 hours) [nmol/L]	DNA accessibility at BRG1 binding sites (ATAC-seq) [2]	Degradation of BRG1 in treated tumors ([3]; BT869 s.c., 50 mg/kg i.p. daily, versus vehicle)	Body weight and toxic effects (plasma, liver, spleen) ([3]; mice treated for 45 days, Compound 14 20 mg/kg i.p. daily, JQ-dS-4 50 mg/kg i.p. daily)	Plasma levels [4] [ng/mL]	Plasma levels ([4]; converted from ng/mL) [nM]	Time to complete degradation of BRG1/BRM ([1]; BT869 cells) [h]	Time to complete degradation of BRG1/BRM ([1]; HSJD-DIPG007 cells) [h]	Time to complete degradation of BRG1/BRM ([1]; SU-DIPGXIIIP* cells) [h]	solubility at 24 h [5] [µM]	IC50 [6] [µM]	Proteins degraded (SILAC) [7]	Blood–brain barrier penetrance [8]
Cc1ncsc1-c1ccc([C@H](C)NC(=O)[C@@H]2C[C@@H](O)CN2C(=O)[C@@H](NC(=O)CN2CCN(c3cc(-c4ccccc4O)nnc3N)CC2)C(C)(C)C)cc1 [AU-15330, reference compound]	≤ 6	500	decrease in DNA accessibility at BRG1 binding sites	–	–	–	–	–	–	–	–	–	–	–
O=C1CCC(N2C(=O)c3cccc(NCCCCNC(=O)c4cccc(C#Cc5cc(NC(=O)Nc6ccnc(Cl)c6)ccn5)c4)c3C2=O)C(=O)N1 (stereo not drawn) [JQ-dS-4, 3-((4-(3-(2-chloropyridin-4-yl)ureido)pyridin-2-yl)ethynyl)-N-(4-((2-(2,6-dioxopiperidin-3-yl)-1,3-dioxoisoindolin-4-yl)amino)butyl)benzamide]	–	–	decrease in DNA accessibility at BRG1 binding sites	negligible degradation of BRG1	did not observe any significant changes in body weight or toxic effects	240	~300	48	72	72	< 1.56	6	BRG1 was one of the top significant proteins degraded	limited penetration into brain tissue
